# Results taken from ChEMBL document CHEMBL1152682, “Structural optimization of a CXCR2-directed antagonist that indirectly inhibits gamma-secretase and reduces Abeta” (Bioorg Med Chem, 2009).
# pIC50: −log10 of the molar value.
# Assay: Antagonist activity at CXCR2 expressed in 7w CHO cells co-expressing human recombinant APP 751 assessed as inhibition of gamma-secretase-mediated amyloid beta40 production at 100 uM; call rule not given here
row,IC50,SMILES
1,Not Active,O=C(Nc1ccccc1O)Nc1ccccc1Br
2,Not Active,O=C(Nc1ccccc1)Nc1ccccc1Br
3,Not Active,COc1cc([N+](=O)[O-])ccc1NC(=O)Nc1ccccc1Cl
4,Not Active,COc1cc([N+](=O)[O-])ccc1NC(=O)Nc1ccccc1Br
5,Not Active,O=C(Nc1ccccc1O)Nc1ccccc1Cl
6,Not Active,COc1cc([N+](=O)[O-])ccc1NC(=O)Nc1ccccc1
7,Not Active,O=C(Nc1ccccc1F)Nc1ccc(O)cc1[N+](=O)[O-]

# Assay: Antagonist activity at CXCR2 expressed in 7w CHO cells assessed as inhibition of GROalpha-mediated intracellular calcium mobilization by […] fluorescence assay
# Type: functional, cell-based
# Method in brief: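 Adherent 7w cells (CHO stably expressing human APP751), grown to ~100% confluency in 96-well plates, loaded with […] dye for 1 h at 37 °C. Compounds were added from DMSO stocks in 1X HBSS (1% DMSO final) at ≥9 concentrations (10–100,000 nM), n = 8 each. GROα (33 nM final) followed 15 s later. Peak calcium was read at Ex/Em 494/516, and data were fitted to a 4-parameter sigmoid; three experiments.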
row,SMILES,IC50
1,COc1cc([N+](=O)[O-])ccc1NC(=O)Nc1ccccc1F,Active
2,O=C(Nc1ccc([N+](=O)[O-])cc1O)Nc1cc(Cl)ccc1Cl,Active

# The remaining lines, values ahead:
row,IC50,SMILES
1,Active,CC(C)c1ccccc1NC(=O)Nc1ccc([N+](=O)[O-])cc1O
2,Active,O=C(Nc1ccc([N+](=O)[O-])cc1O)Nc1ccccc1F
3,Active,O=C(Nc1ccc([N+](=O)[O-])cc1O)Nc1ccccc1Cl

# Assay: Antagonist activity at CXCR2 expressed in 7w CHO cells co-expressing human recombinant APP 751 assessed as inhibition of gamma-secretase-mediated amyloid beta42 production
# Type: functional, cell-based
row,pIC50,SMILES
1,4.82,CCc1cccc(C(C)CC)c1NC(=O)Nc1ccc([N+](=O)[O-])cc1O (stereo not given)
2,6.00,CCC(C)c1ccccc1NC(=O)Nc1ccc([N+](=O)[O-])cc1O (stereo not given)

# Assay: Antagonist activity at CXCR2 expressed in 7w CHO cells co-expressing human recombinant APP 751 assessed as inhibition of gamma-secretase-mediated amyloid beta40 production
row,SMILES,pIC50
1,O=C(Nc1ccc([N+](=O)[O-])cc1O)Nc1cc(F)c(F)cc1F,5.00
2,CCCc1ccc(NC(=O)Nc2ccc([N+](=O)[O-])cc2O)cc1,5.40
3,O=C(Nc1ccc([N+](=O)[O-])cc1O)Nc1ccc(F)cc1F,4.82
4,O=C(Nc1ccc([N+](=O)[O-])cc1O)Nc1c(F)cc(F)cc1F,4.82
5,O=C(Nc1cc(F)c(F)c(F)c1)Nc1ccc([N+](=O)[O-])cc1O,5.10
6,O=C(Nc1ccc(F)c(F)c1)Nc1ccc([N+](=O)[O-])cc1O,5.10
7,O=C(Nc1ccc([N+](=O)[O-])cc1)Nc1ccccc1F,4.52
8,O=C(Nc1ccc([N+](=O)[O-])cc1O)Nc1ccc(Cl)c(Cl)c1Cl,5.52
9,O=C(Nc1ccc([N+](=O)[O-])cc1O)Nc1cc(Cl)c(Cl)cc1Cl,5.52
10,O=C(Nc1ccc([N+](=O)[O-])cc1O)Nc1ccc(Cl)cc1Cl,6.52
11,Cc1ccc(NC(=O)Nc2ccc([N+](=O)[O-])cc2O)cc1C,4.82
12,COc1ccc(NC(=O)Nc2ccccc2F)c([N+](=O)[O-])c1,5.00
13,CCc1cccc(C)c1NC(=O)Nc1ccc([N+](=O)[O-])cc1O,5.15
14,O=C(Nc1ccc([N+](=O)[O-])cc1O)Nc1ccc(F)c(F)c1F,5.10
15,COc1cc([N+](=O)[O-])ccc1NC(=O)Nc1ccccc1F,5.30
16,CCc1cccc(NC(=O)Nc2ccc([N+](=O)[O-])cc2O)c1,5.40
17,CCc1ccc(NC(=O)Nc2ccc([N+](=O)[O-])cc2O)cc1,5.52
18,O=C(Nc1ccc([N+](=O)[O-])cc1O)Nc1ccc(Br)cc1Br,6.10
19,O=C(Nc1ccc(Cl)c(Cl)c1)Nc1ccc([N+](=O)[O-])cc1O,6.15
20,O=C(Nc1ccc([N+](=O)[O-])cc1O)Nc1cc(Cl)ccc1Cl,6.30
21,Cc1cc(C)cc(NC(=O)Nc2ccc([N+](=O)[O-])cc2O)c1,5.70
22,COc1cc([N+](=O)[O-])ccc1NC(=O)Nc1cccc(F)c1,4.92

# The next lines start with the values.
row,pIC50,SMILES
1,6.30,O=C(Nc1ccc([N+](=O)[O-])cc1O)Nc1ccccc1Br
2,4.92,O=C(Nc1ccccc1)Nc1ccc([N+](=O)[O-])cc1O
3,5.52,Cc1ccc(NC(=O)Nc2ccc([N+](=O)[O-])cc2O)c(C)c1
4,6.52,CC(C)c1ccccc1NC(=O)Nc1ccc([N+](=O)[O-])cc1O
5,4.82,CC(C)(C)c1ccccc1NC(=O)Nc1ccc([N+](=O)[O-])cc1O
6,5.00,O=C(Nc1ccc([N+](=O)[O-])cc1O)Nc1ccccc1F
7,6.22,O=C(Nc1ccc([N+](=O)[O-])cc1O)Nc1ccccc1Cl
8,5.00,Cc1ccc(C)c(NC(=O)Nc2ccc([N+](=O)[O-])cc2O)c1
9,7.00,CCCc1ccccc1NC(=O)Nc1ccc([N+](=O)[O-])cc1O
10,5.52,CCc1cccc(C(C)C)c1NC(=O)Nc1ccc([N+](=O)[O-])cc1O
11,5.30,Cc1cccc(C(C)C)c1NC(=O)Nc1ccc([N+](=O)[O-])cc1O
12,5.10,CC(C)c1cccc(C(C)C)c1NC(=O)Nc1ccc([N+](=O)[O-])cc1O
13,5.70,Cc1ccccc1NC(=O)Nc1ccc([N+](=O)[O-])cc1O
14,7.05,CCc1ccccc1NC(=O)Nc1ccc([N+](=O)[O-])cc1O
